18 compounds from ChEMBL document CHEMBL1122796, “Synthesis and antihypertensive activity of 6,7-disubstituted trans-4-amino-3,4-dihydro-2,2-dimethyl-2H-1-benzopyran-3-ols” (1984) can be followed below.

The structures appear in SMILES notation.

What all share (assay type): functional
Assay [1] relates to Rattus norvegicus. As to the kind of experiment: Compound was evaluated for oral antihypertensive activity in spontaneously hypertensive rats at 0.3 mg/kg peroral administration. The method, boiled down: (§1)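 Conscious spontaneously hypertensive rats (Okamoto-derived, 14-24 weeks old, systolic BP ≥180 mmHg), usually six per compound. Dosed orally by needle into the esophagus as a solution or suspension in 1% w/v methylcellulose; doses as free base. Systolic BP measured by tail cuff, restrained at 33.5 ± 0.5 °C, each reading a mean of ≥6 recordings, predose and at 1-6 h.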

Assay [2] deals with Rattus norvegicus. The assay can be described thus: Compound was evaluated for oral antihypertensive activity in spontaneously hypertensive rats at 1 mg/kg peroral administration. The method in brief:
as §1

For assay [3], the system named is Rattus norvegicus. As to the kind of experiment: Compound was evaluated for oral antihypertensive activity in spontaneously hypertensive rats at 3 mg/kg peroral administration. The method in brief: as §1
Assay [4] deals with Rattus norvegicus. The assay can be described thus: Compound was evaluated for oral antihypertensive activity in spontaneously hypertensive rats at 10 mg/kg peroral administration. The method in brief: as §1
The test system of assay [5] is Rattus norvegicus. As to the kind of experiment: Compound was evaluated for oral antihypertensive activity in spontaneously hypertensive rats at 0.03 mg/kg peroral administration. The method in brief:
as §1

Assay [6] concerns Rattus norvegicus. As to the kind of experiment: Compound was evaluated for oral antihypertensive activity in spontaneously hypertensive rats at 0.01 mg/kg peroral administration. The method, boiled down: as §1
Assay [7] deals with Rattus norvegicus. As to the kind of experiment: Compound was evaluated for oral antihypertensive activity in spontaneously hypertensive rats at 0.1 mg/kg peroral administration. The method in brief:
as §1

For assay [8], the system named is Rattus norvegicus. The assay can be described thus: Compound was evaluated for antihypertensive activity in deoxy-corticosterone acetate (DOCA) treated hypertensive rats at 0.3 mg/kg peroral administration. The note with it: route oral.
For assay [9], the system named is Rattus norvegicus. As to the kind of experiment: Compound was evaluated for antihypertensive activity in deoxy-corticosterone acetate (DOCA) treated hypertensive rats at 1 mg/kg peroral administration. The note with it: route oral.
Assay [10] has as its system Rattus norvegicus. The assay can be described thus: Compound was evaluated for antihypertensive activity in deoxy-corticosterone acetate (DOCA) treated hypertensive rats at 10 mg/kg peroral administration. The note with it: route oral.
For assay [11], the system named is Rattus norvegicus. As to the kind of experiment: Compound was evaluated for antihypertensive activity in deoxy-corticosterone acetate (DOCA) treated hypertensive rats at 100 mg/kg peroral administration. The settings on record: route oral.
The subject of assay [12] is Rattus norvegicus. As to the kind of experiment: Compound was evaluated for oral antihypertensive activity in spontaneously hypertensive rats at 100 mg/kg peroral administration. The method in brief: as §1
Assay [13] relates to Rattus norvegicus. As to the kind of experiment: Compound was evaluated for antihypertensive activity in deoxy-corticosterone acetate (DOCA) treated hypertensive rats at 3 mg/kg peroral administration. The settings on record: route oral.

Turning to `CC(=O)Nc1cc2c(cc1C(N)=O)[C@@H](N1CCCCC1)[C@H](O)C(C)(C)O2`, the “Max fall in blood pressure” value in assay [1] came to 34 mmHg; in [2] it was 50 mmHg.
Regarding `CC(=O)Nc1cc2c(cc1[N+](=O)[O-])OC(C)(C)[C@@H](O)[C@@H]2N1CCCCC1`, the “Max fall in blood pressure” value is 44 mmHg in [3] and 89 mmHg in [4].
With `CC1(C)Oc2cc(N)c([N+](=O)[O-])cc2[C@@H](N2CCCCC2)[C@@H]1O`, the “Max fall in blood pressure” value in assay [1] stood at 111 mmHg; in assay [5], 71 mmHg; in assay [6], 14 mmHg; in assay [7], 110 mmHg.
`CC1(C)Oc2cc([N+](=O)[O-])c(N)cc2[C@@H](N2CCCCC2)[C@@H]1O`: the “Max fall in blood pressure” value in assay [1] amounted to 42 mmHg; in [2], 67 mmHg.
Consider `CC(=O)Nc1cc2c(cc1C#N)[C@@H](N1CCCC1)[C@H](O)C(C)(C)O2`, for which the “Max fall in blood pressure” value in assay [1] is reported as 149 mmHg; in [7], 36 mmHg.
With `CC(=O)Nc1cc2c(cc1[N+](=O)[O-])OC(C)(C)[C@@H](O)[C@@H]2N1CCCC1`, the “Max fall in blood pressure” value amounted to 25 mmHg in assay [3] and 99 mmHg in assay [4].
Take `CC1(C)Oc2cc([N+](=O)[O-])c(N)cc2[C@@H](N2CCCC2)[C@@H]1O`: the “Max fall in blood pressure” value in assay [1] came to 83 mmHg; in [2] it was 71 mmHg; in assay [7] it was 22 mmHg.
On to `CC1(C)Oc2ccc(C#N)cc2C(N2CCCC2)[C@@H]1O.CS(=O)(=O)O` (some centres not stated), for which the “Max fall in blood pressure” value came out at 15 mmHg in assay [8], 41 mmHg in [1], 61 mmHg in assay [2] and 43 mmHg in [9].
With `CC1(C)Oc2cc(N)c(C#N)cc2[C@@H](N2CCCC2)[C@@H]1O`, the “Max fall in blood pressure” value in assay [1] amounted to 115 mmHg; in assay [5] it was 40 mmHg; in assay [7], 54 mmHg.
In the case of `CC(=O)Nc1cc2c(cc1[N+](=O)[O-])[C@@H](N1CCCCC1)[C@H](O)C(C)(C)O2`, the results for the “Max fall in blood pressure” value in assay [1] and in [7] were 108 mmHg and 78 mmHg, respectively.
With `CC1(C)Oc2cc(N)c([N+](=O)[O-])cc2[C@@H](N2CCCC2)[C@@H]1O`, the “Max fall in blood pressure” value in assay [5] came to 47 mmHg; in assay [7], 122 mmHg.
`CC1(C)Oc2ccc(N)cc2C(N2CCCC2)[C@@H]1O.CS(=O)(=O)O` (some centres not stated): the Max fall in blood pressure is -10 mmHg in [4] and 6 mmHg in assay [9].
As to `CC1(C)Oc2ccc([N+](=O)[O-])cc2C(N2CCCC2)[C@@H]1O.Cl` (some centres not stated), the “Max fall in blood pressure” value stood at 32 mmHg in assay [1], 52 mmHg in [2] and 52 mmHg in [9].
Consider `CC(=O)Nc1ccc2c(c1)C(N1CCCCC1)[C@H](O)C(C)(C)O2.Cl` (some centres not stated), for which the “Max fall in blood pressure” value is 6 mmHg in assay [10], 4 mmHg in assay [11], 42 mmHg in assay [12] and 19 mmHg in assay [4].
For the compound `CC1(C)Oc2cc([N+](=O)[O-])ccc2C(N2CCCC2)[C@@H]1O.Cl` (some centres not stated), the “Max fall in blood pressure” value in assay [13] turned out to be 90 mmHg; in assay [1], 17 mmHg; in assay [2] it was 83 mmHg; in assay [9], 44 mmHg.
As for `CC1(C)Oc2ccc(C(N)=O)cc2C(N2CCCCC2)[C@@H]1O.Cl` (some centres not stated), the “Max fall in blood pressure” value was found to be 24 mmHg in assay [2], 76 mmHg in assay [3], 109 mmHg in assay [4] and 9 mmHg in assay [9].
`Cl.NNc1nncc2ccccc12` [HYDRALAZINE HYDROCHLORIDE]: the “Max fall in blood pressure” value in assay [13] is listed as 65 mmHg; in [10], 113 mmHg; in assay [2] it was 42 mmHg; in assay [3], 51 mmHg; in assay [4], 89 mmHg; in [9], 32 mmHg.
Regarding `COC(=O)C1=C(C)NC(C)=C(C(=O)OC)C1c1ccccc1[N+](=O)[O-]` [NIFEDIPINE], the “Max fall in blood pressure” value in [13] came out at 51 mmHg; in [8], 20 mmHg; in [1] it was 13 mmHg; in assay [2], 30 mmHg; in assay [3] it was 62 mmHg; in [9], 33 mmHg.
